# Active and inactive are the calls of the source. The rule behind the calls is not given here.
# Legend:
# Homo sapiens [1] = species: Homo sapiens; test: Inhibition of P-gp in human K562/Dox cells assessed as potentiation of doxorubicin-induced cytotoxicity by measuring ratio of doxorubicin IC50 to doxorubicin IC50 in presence of test compound at 1 uM after 72 hrs by MTT assay; format: cell-based
# Summary of the method: (§1)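 K562/DOX cells were exposed 72 h to doxorubicin (0.0001–100 μM) with or without modulator at 0.1, 1.0 or 3.0 μM, then read by MTT at 570 nm. Reversal fold is doxorubicin IC50 without modulator divided by IC50 with modulator. Quadruplicate cultures, at least three determinations.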
# [2] = Half life in Sprague-Dawley rat plasma up to 1 uM by LC-MS/MS analysis; format: ADME, cell-free
# Summary of the method: (§2)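 Analyte at 1 μM was placed in PBS, pooled human plasma (healthy male volunteers) or Sprague-Dawley male rat plasma. Samples were incubated at 37 °C for 0, 30, 60 and 120 min in triplicate. Internal standard was added, samples were centrifuged, and supernatants were dried and redissolved in 10 mM formic acid water:acetonitrile 80:20. Quantitation was by LC-MS/MS, positive ESI, MRM. Plasma hydrolytic activity was checked with ketoprofen ethyl ester or enalapril.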
# [3] = Half life in human plasma up to 1 uM by LC-MS/MS analysis; format: ADME, cell-free; summary of the method: as §2
# [4] = Cytotoxicity against human K562/Dox cells at 0.1 to 3 uM after 72 hrs by MTT assay; format: cell-based
# Summary of the method: (§3)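 Compounds were given alone at 0.1, 1.0 and 3.0 μM to parental K562 and to P-gp-overexpressing K562/DOX cells. Exponential-phase cells were seeded at 10^4 cells/well and kept 72 h at 37 °C in 5% CO2. MTT was then added for 3 h, formazan was dissolved in acidified isopropanol, and absorbance was read at 570 nm.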
# K562 [5] = test: Potentiation of doxorubicin-induced cytotoxicity against human K562 cells at 1 uM after 72 hrs by MTT assay; format: functional, cell-based
# Summary of the method: (§4)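 Doxorubicin (0.0001–100 μM) was tested alone or combined with modulator at 0.1, 1.0 or 3.0 μM on K562/DOX or parental K562 cells, seeded at 10^4 cells/well. Plates ran 72 h at 37 °C in 5% CO2, followed by 3 h MTT, acidified isopropanol and A570. Doxorubicin IC50 was taken as mean ± SE of at least three determinations with quadruplicate cultures.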
# Homo sapiens [6] = species: Homo sapiens; test: (§5) Inhibition of P-gp in human K562/Dox cells assessed as reduction in Rh-123 efflux by measuring mean fluorescence intensity at 1 uM preincubated for 15 mins followed by Rh-123 addition for 30 mins and subsequent replacement in Rh-123 free medium measured after 30 mins by FACS analysis; format: cell-based
# Summary of the method: (§6)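 K562/DOX cells pretreated with modulator (1.0 μM) 15 min before loading with 5.0 μM rhodamine 123 for 30 min at 37 °C, 5% CO2. Washed, then held in Rhd 123-free medium with or without modulator for 30 or 60 min. Cells washed in ice-cold PBS and analysed by flow cytometry (≥20,000 gated events). MFI ratio = median fluorescence of treated/untreated control. Mean ± SE, three independent experiments.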
# Homo sapiens [7] = species: Homo sapiens; test: (§7) Inhibition of P-gp in human K562/Dox cells assessed as reduction in Rh-123 efflux by measuring mean fluorescence intensity at 1 uM preincubated for 15 mins followed by Rh-123 addition for 30 mins and subsequent replacement in Rh-123 free medium measured after 60 mins by FACS analysis; format: cell-based; summary of the method: as §6
# K562 [8] = test: Induction of Rh-123 accumulation in human K562 cells at 1 uM preincubated for 15 mins followed by Rh-123 addition and measured after 30 mins by FACS analysis; format: functional, cell-based
# Summary of the method: (§8)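 Cells (K562/DOX or parental K562) got modulator at 1.0 μM, with 15 min pre-exposure, then were loaded with 5.0 μM rhodamine-123 for 30 min at 37 °C in 5% CO2. After washing, cells sat in Rh-123-free medium with or without modulator for 30 or 60 min efflux. Cells were washed in ice-cold PBS and read by flow cytometry (≥20,000 gated events). MFI ratio is median fluorescence of treated over untreated control.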
# Homo sapiens [9] = species: Homo sapiens; test: Inhibition of P-gp in human K562/Dox cells assessed as potentiation of doxorubicin-induced cytotoxicity by measuring ratio of doxorubicin IC50 to doxorubicin IC50 in presence of test compound at 3 uM after 72 hrs by MTT assay; format: cell-based; summary of the method: as §1
# K562 [10] = test: Cytotoxicity against human K562 cells at 0.1 to 3 uM after 72 hrs by MTT assay; format: cell-based; conditions: k562, 72 h; summary of the method: as §3
# Homo sapiens [11] = species: Homo sapiens; test: Inhibition of P-gp in human K562/Dox cells assessed as increase in Rh-123 accumulation at 1 uM preincubated for 15 mins followed by Rh-123 addition measured after 30 to 60 mins by FACS analysis; format: cell-based; summary of the method: as §8
# Homo sapiens [12] = species: Homo sapiens; test: (§9) Inhibition of P-gp in human K562/Dox cells assessed as potentiation of doxorubicin-induced cytotoxicity after 72 hrs by MTT assay; format: cell-based; summary of the method: as §4
# K562 [13] = test: Inhibition of Rh-123 efflux in human K562 cells at 1 uM preincubated for 15 mins followed by Rh-123 addition for 30 mins and subsequent replacement in Rh-123 free medium measured after 30 to 60 mins by FACS analysis; format: functional, cell-based; summary of the method: as §8
# K562 [14] = test: Potentiation of doxorubicin-induced cytotoxicity against human K562 cells at 0.1 to 3 uM after 72 hrs by MTT assay; format: functional, cell-based; summary of the method: as §4
# Homo sapiens [15] = species: Homo sapiens; test: Inhibition of P-gp in human K562/Dox cells assessed as potentiation of doxorubicin-induced cytotoxicity by measuring ratio of doxorubicin IC50 to doxorubicin IC50 in presence of test compound at 0.1 uM after 72 hrs by MTT assay; format: cell-based; summary of the method: as §1
# [16] = Half life in PBS up to 1 uM by LC-MS/MS analysis; format: physicochemical; summary of the method: as §2
# Homo sapiens [17] = species: Homo sapiens; test: as §5, with “measuring increase in” for “measuring”, “analysis relative to control” for “analysis”; format: cell-based; summary of the method: as §8
# [18] = as §9; format: cell-based; conditions: K562, 72 h; summary of the method: as §4
# Homo sapiens [19] = species: Homo sapiens; test: as §7, with “measuring increase in” for “measuring”, “analysis relative to control” for “analysis”; format: cell-based; summary of the method: as §8
# [20] = Cytotoxicity against human K562/Dox cells at 3 uM after 72 hrs by MTT assay relative to control; format: cell-based; summary of the method: as §3
compound,measurement,setting,value
COc1cc2c(cc1OC)CN(CCc1ccc(NC(=O)c3cc(OC)c(OC)cc3NC(=O)c3cnc4ccccc4c3)cc1)CC2,Ratio IC50,Homo sapiens [1],31.4
CCOC(=O)[C@H](CCc1ccccc1)N[C@@H](C)C(=O)N1CCC[C@H]1C(=O)O,half-life,[2],0.417 h
CCOC(=O)C(C)c1cccc(C(=O)c2ccccc2)c1 (stereo not drawn),half-life,[3],1.83 h
COc1cc(/C=C/CN2CCN(Cc3c4ccccc4cc4ccccc34)CC2)cc(OC)c1OC,Activity,[4],Non-Toxic
same,Activity,K562 [5],inactive
same,Flu intensity,Homo sapiens [6],7.5
same,Flu intensity,Homo sapiens [7],2.4
same,Activity,K562 [8],inactive
same,Ratio IC50,Homo sapiens [1],8.8
same,Ratio IC50,Homo sapiens [9],22
same,Activity,K562 [10],Non-Toxic
same,P-gp inhibition activity call (increase in Rh-123 accumulation),Homo sapiens [11],Active
same,inhibition,Homo sapiens [12],Dose-dependent effect
same,half-life,[3],> 4 h
same,inhibition,K562 [13],inactive
same,Activity,K562 [14],inactive
same,Ratio IC50,Homo sapiens [15],1.7
same,half-life,[2],> 4 h
same,half-life,[16],> 4 h
COc1ccc(C(CCCN2CCN(CCOc3cc(OC)c(OC)c(OC)c3)CC2)c2ccc(OC)cc2)cc1,Activity,[4],Non-Toxic
same,Activity,K562 [5],inactive
same,Flu intensity,Homo sapiens [6],5.5
same,Flu intensity,Homo sapiens [7],1.4
same,Activity,K562 [8],inactive
same,Ratio IC50,Homo sapiens [1],4.5
same,Ratio IC50,Homo sapiens [9],8.8
same,Activity,K562 [10],Non-Toxic
same,P-gp inhibition activity call (increase in Rh-123 accumulation),Homo sapiens [11],Active
same,inhibition,Homo sapiens [12],Dose-dependent effect
same,half-life,[3],> 4 h
same,inhibition,K562 [13],inactive
same,Activity,K562 [14],inactive
same,Ratio IC50,Homo sapiens [15],2.4
same,half-life,[2],> 4 h
same,half-life,[16],> 4 h
COc1ccc(C(CCCN2CCN(C/C=C/c3cc(OC)c(OC)c(OC)c3)CC2)c2ccc(OC)cc2)cc1,Activity,[4],Non-Toxic
same,Activity,K562 [5],inactive
same,Flu intensity,Homo sapiens [6],108
same,Flu intensity,Homo sapiens [7],49.9
same,Activity,K562 [8],inactive
same,Ratio IC50,Homo sapiens [1],12.9
same,Ratio IC50,Homo sapiens [9],44
same,Activity,K562 [10],Non-Toxic
same,P-gp inhibition activity call (increase in Rh-123 accumulation),Homo sapiens [11],Active
same,fold change (FC),Homo sapiens [17],100
same,inhibition,Homo sapiens [12],Dose-dependent effect
same,EC50,[18],2.7 µM
same,fold change (FC),Homo sapiens [19],50
same,half-life,[3],> 4 h
same,inhibition,K562 [13],inactive
same,Activity,K562 [14],inactive
same,Ratio IC50,Homo sapiens [15],1.9
same,half-life,[2],> 4 h
same,half-life,[16],> 4 h
COc1ccc(C(CCCN2CCN(Cc3cc(OC)c(OC)c(OC)c3)CC2)c2ccc(OC)cc2)cc1,Activity,K562 [5],inactive
same,Flu intensity,Homo sapiens [6],30
same,Flu intensity,Homo sapiens [7],11.1
same,Activity,K562 [8],inactive
same,Ratio IC50,Homo sapiens [1],10.5
same,Ratio IC50,Homo sapiens [9],73.3
same,Activity,K562 [10],Non-Toxic
same,P-gp inhibition activity call (increase in Rh-123 accumulation),Homo sapiens [11],Active
same,fold change (FC),Homo sapiens [17],30
same,inhibition,Homo sapiens [12],Dose-dependent effect
same,EC50,[18],1.9 µM
same,fold change (FC),Homo sapiens [19],10
same,half-life,[3],> 4 h
same,inhibition,K562 [13],inactive
same,Activity,K562 [14],inactive
same,Ratio IC50,Homo sapiens [15],1.2
same,half-life,[2],> 4 h
same,Activity,[20],<= 30%
same,half-life,[16],> 4 h
